Hits are enriched below; roughly 3.3% of the tested compounds scored in any of these assays.
UHRF1 binding = blocks human UHRF1 binding to methylated DNA; Q96T88; UHRF1 binding to methylated oligo, TR-FRET; inhibition, % at 4.4 µM; 370,000 compounds, 0.75% hits;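 further: UHRF1 SRA domain binding a hemimethylated CpG hairpin DNA probe; 0% = median of test compound wells and 100% = reference inhibitor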
SIAE inh = inhibitors of human sialic acid acetylesterase SIAE; inhibition, % at 9.66 µM; SIAE FP-Rh probe binding, fluorescence polarization; AID 1053197; 370,000 compounds, 0.69% hits;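 active means inhibition above a cutoff: mean of compounds within the control limits plus 3 SD of those, cut at about 17% in these data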;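 further: 0% = plate median of compound wells and 100% = probe without SIAE protein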
PRMT1 FP inh = inhibitors of human PRMT1; inhibition, % at 2.79 µM; 370,000 compounds, 1.3% hits; Q99873; recombinant PRMT1, activity-based probe fluorescence polarization; AID 652257;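 active means inhibition above about 21% made by adding two undisclosed values, limit read from the data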
MBD2 DNA inh = MBD2-methylated oligo binding inhibition. Q9UBB5. TR-FRET, MBD2 binding to methylated oligonucleotide. inhibition, % at 4.4 µM. 370,000 compounds, 0.31% hits; in the data active means inhibition above about 13%
Target sequence (Q9UBB5 whole entry, looked up): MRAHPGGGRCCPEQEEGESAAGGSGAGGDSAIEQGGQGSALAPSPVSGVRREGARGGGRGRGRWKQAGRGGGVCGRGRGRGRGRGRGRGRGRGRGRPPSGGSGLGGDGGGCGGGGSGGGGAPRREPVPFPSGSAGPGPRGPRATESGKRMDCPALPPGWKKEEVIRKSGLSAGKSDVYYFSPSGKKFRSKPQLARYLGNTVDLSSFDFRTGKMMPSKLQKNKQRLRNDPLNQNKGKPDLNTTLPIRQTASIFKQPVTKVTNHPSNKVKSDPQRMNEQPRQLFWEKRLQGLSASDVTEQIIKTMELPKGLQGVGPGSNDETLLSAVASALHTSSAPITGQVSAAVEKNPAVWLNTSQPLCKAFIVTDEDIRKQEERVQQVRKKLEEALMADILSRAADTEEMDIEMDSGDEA
TDP2 inh = TDP2 (human) inhibition, absorbance primary screen; inhibition, % at 12.8 µM; O95551; recombinant TDP2, T5PNP hydrolysis, p-nitrophenol absorbance 415 nm; 370,000 compounds, 0.34% hits;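 active means inhibition above the mean of all tested compounds plus 3 SD, set per campaign, cut at about 25% in these data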;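 further: 0% = DMSO with enzyme and 100% = buffer with substrate but no TDP2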
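Test system: human TDP2 enzyme; Input: 120 nM TDP2 per well; Buffer or medium: Mg2+-containing Tris-HCl buffer, pH 7.5; Reagent: 5 mM T5PNP; Dosing: 12.8 µM single point, 1% DMSO; Incubation: reaction 2 h, 37 °C; Detection: p-Nitrophenol epi absorbance; Read-out: % inhibition relative to enzyme-containing and enzyme-free wells; Replicates: single well per compound.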
LEDGF integ inh = blocks HIV-1 LEDGF/p75-dependent DNA integration | TR-FRET IN-LEDGF/p75 DNA integration, Eu/Cy5 | inhibition, % at 3.7 µM | 370,000 compounds, 0.64% hits | AID 743269;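 active means inhibition above the screen-wide mean plus 3 SD, cut at about 13% in these data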;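 further: signal is the Cy5 over europium emission ratio at 671 and 618 nm; 0% = plate median of compound wells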
UHRF1 DNA bind = counter-screen for MBD2 inhibitors: human UHRF1 methylated DNA binding inhibitors. shares compounds with MBD2 DNA inh. inhibition, % at 4.4 µM. UHRF1 binding to methylated oligonucleotide, TR-FRET. 1,000 compounds, 25% hits;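 further: UHRF1 SRA domain binding a labeled hemimethylated CpG hairpin DNA; 0% = vehicle only and 100% = reference inhibitor with vehicle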
MBD2 confirm = confirmation of human MBD2-DBD methylated oligonucleotide binding inhibitors. shares compounds with MBD2 DNA inh. TR-FRET MBD2-DBD binding to methylated oligonucleotide. inhibition, % at 4.4 µM. 1,000 compounds, 26% hits; in the data active means inhibition above about 14%
TDP2 confirm = confirmation of human TDP2 inhibitors; AID 743263; shares compounds with TDP2 inh; 1,100 compounds, 22% hits; inhibition, % at 12.8 µM; recombinant human TDP2, absorbance read-out; in the data active means inhibition above about 25%;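 further: 0% = vehicle with enzyme and 100% = no enzyme buffer only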
IN multimer act = activates HIV-1 integrase multimerization in LEDGF counter-screen; TR-FRET HIV-1 integrase multimerization, biochemical; shares compounds with LEDGF integ inh; 2,000 compounds, 17% hits; AID 1053131; activation, % at 7.7 µM; in the data active means activation above about 8.9%
TR-FRET interf = TR-FRET optical interference, LEDGF/p75 integration counter-screen. shares compounds with LEDGF integ inh. TR-FRET optical interference counterscreen, HIV-1 IN multimerization. inhibition, % at 7.7 µM. 2,000 tested, under 10 active;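 active means inhibition above the mean over all tested compounds plus 3 SD, which no compound reached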;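 further: 0% = integrase with antibodies and DMSO and 100% = antibodies without integrase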
IN-LEDGF confirm = LEDGF/p75-dependent HIV-1 integration inhibition, confirmation; inhibition, % at 3.7 µM; TR-FRET LEDGF/p75-dependent HIV-1 integration, biochemical; shares compounds with LEDGF integ inh; 2,000 compounds, 36% hits; in the data active means inhibition above about 14%
An asterisk follows results filed as active; · = no result shown. Unless noted, no stated cut-off is given here; in the data, active means inhibition above about 21%; inactive means the rest.

SMILES | UHRF1 binding | SIAE inh | PRMT1 FP inh | MBD2 DNA inh | TDP2 inh | LEDGF integ inh | UHRF1 DNA bind | MBD2 confirm | IN multimer act | TR-FRET interf | IN-LEDGF confirm | others
Cc1nnc(N/N=C/c2ccccc2C(F)(F)F)n1N | 2.2 | 1.5 | 1.0 | -3.6 | 52.2* | 45.3* | · | · | -0.3 | 0.8 | 2.7 | TDP2 confirm=10.0
CC1(C)CCCN(C(=O)c2coc(=O)c(Br)c2)C1 | 62.1* | -0.7 | 6.8 | 17.7* | 6.9 | 21.7* | 101.1* | 64.9* | 16.4* | -82.8 | 65.4*
Cc1cc(=O)n2[nH]c(-c3ccc(F)cc3)cc2n1 | -3.4 | 9.1 | 0.1 | 1.8 | 1.5 | 1.0 | · | · | · | · | ·
Cc1cc(C)cc(NC(=O)c2sc3nc4n(c(=O)c3c2C)CCC4)c1 | 2.1 | -6.3 | -0.2 | -3.5 | 4.4 | 0.4 | · | · | · | · | ·
COC(=O)c1cc(-c2ccc3ccccc3c2)c(=O)n2c1CCC2 | -0.7 | 6.0 | -2.0 | 0.5 | 7.1 | -0.7 | · | · | · | · | ·
COC(=O)c1c(NC(=O)CCC(=O)O)sc2c1CCCCC2 | -2.4 | 8.4 | 1.2 | 3.1 | -2.6 | 4.5 | · | · | · | · | ·
Cc1c(C=O)c(C=O)c(C)n1Cc1ccccc1 | 31.5* | 0.0 | 2.6 | 15.9* | 24.9* | 21.7* | 4.0 | 4.0 | -2.2 | 11.0 | 12.1 | TDP2 confirm=0.5
Cc1nnc(N/N=C/c2cccc(C(F)(F)F)c2)n1N | 13.3 | 6.2 | 1.6 | 1.6 | 82.5* | 56.6* | · | · | -2.3 | 8.1 | -8.4 | TDP2 confirm=6.7
CSc1nsc(/C=C/Nc2ccc(F)cc2)c1C#N | -4.1 | 1.1 | 0.6 | 1.3 | 3.0 | -0.6 | · | · | · | · | ·
COc1cc(C(=O)NC2CCCCN(Cc3cccc(C(F)(F)F)c3)C2=O)cc(OC)c1OC (stereo not drawn) | 0.4 | 2.7 | -1.1 | 3.2 | 3.3 | -2.9 | · | · | · | · | ·
Cc1cc(=O)n(-c2ccc(O)cc2)[nH]1 | 6.4 | 5.7 | 6.1 | -4.2 | 55.9* | 18.6* | · | · | 1.3 | -6.5 | -5.1 | TDP2 confirm=15.0
CC1=NN(c2cccc(C(=O)O)c2)C(=O)/C1=C\C=C\c1ccco1 | 93.9* | 11.8 | 26.7* | 69.9* | 22.5 | 78.2* | 94.3* | 56.4* | 46.0* | -231.8 | 72.1*
CCCCC(=O)N1CCC(NS(=O)(=O)c2ccc3c(c2)CCN3C(C)=O)CC1 | 3.0 | -3.0 | 10.9 | 5.7 | -9.7 | -4.0 | · | · | · | · | ·
O=C(N/N=C/c1cccc(F)c1)c1cc(-c2ccco2)nc2ccccc12 | 30.3* | 4.4 | 16.4 | 23.5* | 3.6 | 19.9* | 41.8* | 36.1* | 21.2* | -106.8 | 49.1*
CCOC1=C2CN(S(=O)(=O)c3ccc(C)cc3)[C@H](c3ccccc3)C[C@@H]2N(S(=O)(=O)c2ccccc2)[C@H](c2ccccc2)C1 | -0.3 | -5.8 | -2.1 | -0.1 | 0.2 | -2.8 | · | · | · | · | ·
COc1ccccc1OCC(=O)Nc1ccc(NC(=O)COc2ccccc2OC)cc1 | -1.7 | -2.0 | 1.0 | -3.6 | -14.0 | -0.6 | · | · | · | · | ·
CCN1C(c2ccccc2)=C(c2ccccc2)S/C1=C\C=C1/SC(=S)N(C)C1=O | -4.5 | -46.5 | 6.0 | -5.5 | 0.6 | -3.1 | · | · | · | · | ·
